The record followed here is ChEMBL document CHEMBL1156566, “Investigations on the 4-quinolone-3-carboxylic acid motif. 1. Synthesis and structure-activity relationship of a class of human immunodeficiency virus type 1 integrase inhibitors” (J Med Chem, 2008).

Data set [1] can be described thus: Cytotoxicity against human MT4 cells by MTT assay. In kind it is cell-based. In short, it runs like this: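 Human lymphocyte MT-4 cultures were read by MTT in the MT-4/MTT format.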
Data set [2] relates to Human immunodeficiency virus 1. Kind of data set: Antiviral activity against HIV1 3B in MT4 cells assessed as inhibition of virus-induced cytopathic effect by MTT assay. As to conditions: Human immunodeficiency virus 1, 3B. It is filed as functional, organism-based. A digest of the protocol:
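Human lymphocyte MT-4 cultures were infected with HIV-1, and protection from virus-induced cytopathic effect was read by MTT.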

Data set [3] deals with T1, Human immunodeficiency virus type 1 integrase (Human immunodeficiency virus 1, UniProt Q7ZJM1). Kind of data set: Inhibition of HIV1 integrase by overall integration assay.
Data set [4] deals with T1, Human immunodeficiency virus type 1 integrase. Kind of data set: Inhibition of HIV1 integrase DNA strand transfer activity.
Data set [5] has the same target. As to the kind of experiment: Inhibition of HIV1 integrase 3'-processing activity.

T1 sequence (Q7ZJM1 whole entry): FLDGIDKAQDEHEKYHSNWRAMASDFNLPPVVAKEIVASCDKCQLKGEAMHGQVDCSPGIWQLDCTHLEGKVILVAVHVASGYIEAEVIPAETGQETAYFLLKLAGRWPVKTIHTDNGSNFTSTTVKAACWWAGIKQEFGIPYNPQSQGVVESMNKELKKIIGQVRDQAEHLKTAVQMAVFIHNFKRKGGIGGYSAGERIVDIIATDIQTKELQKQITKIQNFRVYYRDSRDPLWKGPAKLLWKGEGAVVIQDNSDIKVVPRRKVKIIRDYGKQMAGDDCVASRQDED

Take `COc1cc2c(cc1Cc1cccc(Cl)c1F)c(=O)c(C(=O)O)cn2[C@H](CO)C(C)C`: the CC50 in data set [1] stood at 1.15 µM. In addition, in data set [2], the EC50 is 0.00037 µM.

Turning to `O=C(O)c1cn(CCO)c2ccc(Cc3cccc(Cl)c3F)cc2c1=O`, the CC50 in data set [1] was more than 15 µM.

In data set [1], `O=C(O)c1cn(CCO)c2ccc(-c3ccccc3)cc2c1=O` returned a CC50 of 44.9 µM. Besides, the EC50 in data set [2] is more than 44.9 µM. For the same compound, the 50% inhibitory concentration (IC50) in data set [3] and in data set [4] was more than 100 µM throughout.

For the compound `O=C(O)c1cn(CCO)c2ccc(Cc3ccc(Cl)cc3Cl)cc2c1=O`, the CC50 in data set [1] is 5.3 µM. Moreover, the EC50 in data set [2] is more than 5.3 µM. Moreover, the IC50 in data set [3] turned out to be 0.07 µM; in data set [4] it was 0.2 µM.

The compound `O=C(O)c1cn(CCCO)c2ccc(Cc3ccc(Cl)cc3Cl)cc2c1=O` gave a CC50 in data set [1] of 3.6 µM. In addition, the EC50 in data set [2] was more than 3.6 µM. Further, the IC50 amounted to 0.9 µM in data set [3] and 1.3 µM in data set [4].

In turn, `O=C(O)c1cn(CCO)c2ccc(Oc3ccc(F)c(Cl)c3)cc2c1=O` came in with a CC50 in data set [1] of 9.9 µM. In addition, the EC50 in data set [2] was more than 9.9 µM. For the same compound, the IC50 was 86.9 µM in data set [3], more than 100 µM in data set [5] and more than 100 µM in data set [4].

`O=C(c1ccc2c(c1)c(=O)c(C(=O)O)cn2CCCO)c1ccc(Cl)cc1Cl`: the CC50 in data set [1] is 17.5 µM. Also, in data set [2], the EC50 was more than 17.5 µM. Further, the IC50 in data set [3] is 73.9 µM; in data set [5], more than 100 µM; in data set [4] it was more than 100 µM.

In data set [1], `O=C(c1ccc2c(c1)c(=O)c(C(=O)O)cn2CCCCO)c1ccc(Cl)cc1Cl` showed a CC50 of 17 µM. Further, the EC50 in data set [2] was more than 17 µM. In addition, the IC50 in data set [3] was 54.9 µM; in data set [5], more than 100 µM; in data set [4] it was more than 100 µM.

The compound `O=C(O)c1cn(CCO)c2ccc(/C=C/c3ccccc3)cc2c1=O` gave a CC50 in data set [1] of 22.6 µM. In addition, in data set [2], the EC50 was more than 22.6 µM. Also, the IC50 in data set [3] was 71.9 µM; in data set [4], more than 100 µM.

In turn, `O=C(Nc1ccccc1)c1ccc2c(c1)c(=O)c(C(=O)O)cn2CCO` showed a CC50 in data set [1] of 224 µM. The EC50 in data set [2] is more than 224 µM. Besides, the IC50 in data set [3] and in data set [4] was more than 100 µM throughout.

Take `CCn1cc(C(=O)O)c(=O)c2c1C(=O)C=C(Nc1cccc(Cl)c1F)C2=O`: in data set [1], the CC50 was found to be 2.4 µM. Besides, in data set [2], the EC50 is more than 2.4 µM. Moreover, the IC50 in data set [3] is 9.7 µM; in data set [5] it was more than 100 µM; in data set [4] it was more than 100 µM.

Turning to `CCn1cc(C(=O)O)c(=O)c2c1C(=O)C=C(Nc1ccc(F)c(Cl)c1)C2=O`, in data set [1], the cytotoxic concentration (CC50) was found to be 2.2 µM. In addition, the EC50 in data set [2] is more than 2.2 µM. For the same compound, the 50% inhibitory concentration (IC50) in data set [3] was 1 µM; in data set [4], 2.1 µM.

In turn, `CN(C)CCn1cc(C(=O)O)c(=O)c2cc(Cc3ccc(Cl)cc3Cl)ccc21` had a CC50 in data set [1] of 5.2 µM. The EC50 in data set [2] is more than 5.2 µM. Besides, the IC50 in data set [3] came out at 10.8 µM; in data set [4] it was 24.1 µM.

In data set [1], `O=C(c1ccc2c(c1)c(=O)c(C(=O)O)cn2CCO)c1ccc(Cl)cc1Cl` yielded a CC50 of 21.1 µM. In addition, the EC50 in data set [2] was more than 21.1 µM. Also, the IC50 was 18.7 µM in data set [3], more than 100 µM in data set [5] and more than 100 µM in data set [4].

For `CCn1cc(C(=O)O)c(=O)c2c1C(=O)C=C(Sc1ccccc1)C2=O`, the CC50 in data set [1] stood at 30 µM. The EC50 in data set [2] is more than 30 µM. The values for the IC50 in data set [3] and in data set [4] were 4.6 µM and 1.6 µM, respectively.

The compound `O=C(Nc1ccc2c(c1)c(=O)c(C(=O)O)cn2CCO)c1ccccc1` returned a CC50 in data set [1] of 220 µM. The EC50 in data set [2] was more than 220 µM. The IC50 in data set [3] and in data set [4] was more than 100 µM in each case.

In data set [1], `O=C(O)c1cn(CCO)c2ccc(Nc3cccc(Cl)c3F)cc2c1=O` had a CC50 of 27.4 µM. Moreover, the EC50 in data set [2] is more than 27.4 µM. The IC50 in data set [3] and in data set [4] was more than 100 µM throughout.

With `CCn1cc(C(=O)O)c(=O)c2cc(Nc3cccc(Cl)c3F)ccc21`, it took 9.8 µM to reach half-maximal cytotoxicity in data set [1] (CC50). Moreover, the EC50 in data set [2] was more than 9.8 µM. The IC50 in data set [3] was 38 µM; in data set [5] it was more than 100 µM; in data set [4] it was more than 100 µM.

Compound `CCn1cc(C(=O)O)c(=O)c2c1C(=O)C=CC2=O` registered a CC50 in data set [1] of 42.8 µM. In data set [2], the EC50 is more than 42.8 µM. Further, the IC50 in data set [3] is 43.7 µM; in data set [4], 58.7 µM.

In turn, `O=C(O)c1cn(CCO)c2ccc(Sc3ccccc3)cc2c1=O` had a CC50 in data set [1] of 22.7 µM. Moreover, the EC50 in data set [2] is more than 22.7 µM. For the same compound, the IC50 came out at 4.8 µM in data set [3] and 18.5 µM in data set [4].

With `O=C(O)c1cn(CCCCO)c2ccc(Cc3ccc(Cl)cc3Cl)cc2c1=O`, the CC50 in data set [1] was found to be 4.2 µM. The EC50 in data set [2] was more than 4.2 µM. The IC50 in data set [3] stood at 0.05 µM; in data set [5], 16.6 µM; in data set [4], 0.6 µM.

For the compound `O=C(O)c1cn(CCO)c2ccc(-c3ccncc3)cc2c1=O`, it took 138 µM to reach half-maximal cytotoxicity in data set [1] (CC50). For the same compound, the EC50 in data set [2] was more than 138 µM. Further, the IC50 in data set [3] is 77.6 µM; in data set [5], more than 100 µM; in data set [4], more than 100 µM.

In data set [1], `COCCn1cc(C(=O)O)c(=O)c2cc(Cc3ccc(Cl)cc3Cl)ccc21` yielded a CC50 of 4.2 µM. Also, the EC50 in data set [2] was more than 4.2 µM. The results for the IC50 in data set [3] and in data set [4] were 5.6 µM and 16.5 µM, respectively.
